Assays:
[1] = folding enthalpy; higher = less favourable; fluorescence melt of hairpins on a sequencing array, two-state fit; conditions: sodium 0.088 M
Outline: (§1)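 Melting temperature and folding enthalpy were obtained by bootstrapped two-state fitting. Fits used Cy3 fluorescence of library hairpins with annealed Cy3 and quencher oligos on a sequenced MiSeq flow cell, imaged in 50 mM Na-HEPES pH 8.0, 25 mM NaCl in 2.5 °C steps up to 60 °C and normalised to pre-quench Cy3 and control constructs. Four replicates were combined by inverse-variance weighting, and fitted temperatures were raised by 9.35 °C to match UV melts.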

[2] = melting temperature; fluorescence melt of hairpins on a sequencing array, two-state fit, raised by 9.35 °C to match UV melts; conditions: sodium 0.088 M
Outline: as §1

Sequence | folding enthalpy [1] [kcal/mol] | Tm [2] [°C]
GATCCCCGTTGGGATC ((((((....)))))) | -32.3 | 62.2
GATCGATTGTCGATC ((((((...)))))) | -35.5 | 51.3
CGCGGAAGGGTCCGCG ((((((....)))))) | -29.1 | 69.3
GTCGTTCGAAAGAATGAC (((.(((....))).))) | -42.1 | 54.9
GATCTACGGTAGATC ((((((...)))))) | -37.3 | 41.4
GCGTAGCGAAAGCTATGC ((.((((....)))).)) | -18 | 62.4
GCTATTCGAAAGAACAGC (((.(((....))).))) | -29.6 | 40.4
GCGTTGGGAAACTGACGC ((((..(....)..)))) | -35.3 | 49.7
GATCTTCGAAAAGATC ((((((....)))))) | -24.9 | 40.5
GACGGTGGAAACGCTGTC (((.(.(....).).))) | -22.2 | 40.9
GCCCCGCGAAAGCGCAGC ((..(((....)))..)) | -7.42 | 40.3
GACATGGGAAACCACGTC (((.(((....))).))) | -26.7 | 38.8
GGCCGCGAAAGCGGTGCC ((((((....)))..))) | -10 | 55.7
GCTAGCGAAAGCTGGAGC ((((((....)))..))) | -14.1 | 43.2
GATGCCCCGAAAGGGATC (((..(((....)))))) | -10.3 | 32.5
GATCTCCTCCGAGATC ((((((....)))))) | -42.5 | 51.4
GTCACGGGAAACCGTGAC (((((((....))))))) | -35.5 | 68.9
GCATAGCGAAAGCAAGGC ((.(.((....)).).)) | -14 | 37.9
GAGCGCGAAAGCGGCCTC ((((((....)))..))) | -11.7 | 51.1
GCCCGGCGAAAGCTGTGC ((.(.((....)).).)) | -19.7 | 40.9
GAGTGCGAAAGCAGGCTC ((((((....)))..))) | -16.7 | 48.3
GCCTTCGAAAGAACTGGC ((((((....)))..))) | -21.9 | 35.7
GGCTCAGGAAACTGAACC ((.((((....)))).)) | -32.3 | 41.8

Sequence | folding enthalpy [1] [kcal/mol] | Tm [2] [°C]
GATCGTATGGACGATC ((((((....)))))) | -27 | 56.5
GGCTGTGGAAACATAGCC ((((.((....)).)))) | -43.4 | 53.5
GATCTCTGATGAGATC ((((((....)))))) | -33.3 | 51.3
GTCCCGCGAAAGCGAGAC (((.(((....))).))) | -32.5 | 55.7
GCTCAGAAATGAGC (((((....))))) | -26.8 | 55.4
GCGTGGCGAAAGCAATGC ((.(.((....)).).)) | -19.6 | 52.8
GCGTCCTCGAAAGAGCGC (((..(((....)))))) | -24.9 | 48.4
GACGACGAAAGTCCCGTC ((((((....)))..))) | -16.6 | 34.3
GGGAGACCGAAAGGTCCC (((..(((....)))))) | -12.8 | 53.2
GCTGCGCGAAAGCAGAGC (((..((....))..))) | -16.1 | 47.7
GCAGGCGAAAGCCATGC ((((((....))).))) | -19.9 | 61
GCGCACGGAAACACGCGC ((((..(....)..)))) | -32.9 | 51.6
GTTGCCCGAAAGGGGAAC (((.(((....))).))) | -34.2 | 62.1
GAATTGGGAAACTAATTC (((((.(....).))))) | -22.7 | 35.5
GTCCACCGAAAGGTCGAC (((.(((....))).))) | -27.2 | 44
GATGACGAAAGTCTATC ((((((....))).))) | -16.4 | 39
GACAGTGGAAACACCGTC (((.(((....))).))) | -24.8 | 39.6
GCCATGCGAAAGCGTTGC ((.(.((....)).).)) | -18.1 | 43.6
AATACGAAAGTATT (((((....))))) | -15.3 | 44.8
GTGTGCCGAAAGGCCCAC (((.(((....))).))) | -25.3 | 53.1
GCAATGCGAAAGCTTTGC ((((.((....)).)))) | -39.1 | 63
GGTCGGCCGAAAGGCACC (((..(((....)))))) | -10.9 | 34.7
GATCTTTGGGAAGATC ((((((....)))))) | -34.1 | 45.6

Sequence | folding enthalpy [1] [kcal/mol] | Tm [2] [°C]
GGACCGCGAAAGCGATCC (((.(((....))).))) | -27.9 | 59
GCTACAGGAAACTGTAGC (((((((....))))))) | -47.9 | 63.7
GATCGAAAATTCGATC ((((((....)))))) | -33.9 | 50
GTAGGTCCGAAAGGATAC (((..(((....)))))) | -12.1 | 28.8
GGCTGAGAAATCAGCC ((((((....)))))) | -34.3 | 65.7
GATCAGATGGCTGATC ((((((....)))))) | -30.4 | 49.3
GATCGAAACTCGATC ((((((...)))))) | -30.4 | 50.2
GGAGAGAAATCTCC (((((....))))) | -18.4 | 45.1
GCCCAGGGAAACCCAGGC (((..((....))..))) | -25.6 | 44.4
GATCTGTTGTCAGATC ((((((....)))))) | -37.1 | 50.9
GGTTAGACGAAAGTCACC (((..(((....)))))) | -6.17 | 27
GGGATCGAAAGATTGCCC ((((((....)))..))) | -14.6 | 32.6
GATCAAACATTGATC ((((((...)))))) | -31.4 | 41.2
GGAAGGCCGAAAGGCTCC (((..(((....)))))) | -11.9 | 34.6
GATCGCGAAAGCGTAATC ((((((....)))..))) | -8.8 | 29.2
GGTTGTGGAAACACGACC (((.(((....))).))) | -43.2 | 54.5
GATCGTTCGAACGATC ((((((....)))))) | -53.9 | 56.6
GCTTGGCGAAAGCTAAGC ((((.((....)).)))) | -30 | 64.7
GACAAGGGAAACCCTGTC ((((.((....)).)))) | -27.8 | 42.5
GAGTACGGAAACGTGCTC (((.(((....))).))) | -48.9 | 53.8
GATCAACGGTTGATC ((((((...)))))) | -40.3 | 44.7
GTATACGAAAGTACTTAC ((((((....)))..))) | -13.5 | 31.5
GATCCTGCTCAGGATC ((((((....)))))) | -48.1 | 55.2

Sequence | folding enthalpy [1] [kcal/mol] | Tm [2] [°C]
GTTAGCCGAAAGGCAAAC (((.(((....))).))) | -18.1 | 48.6
GCCCACCGAAAGGTCGGC (((.(((....))).))) | -40.4 | 53.5
GGCCTTGCGAAAGCAGCC (((..(((....)))))) | -15.8 | 45.2
GATATAGGAAACTATATC (((((((....))))))) | -33.4 | 45.5
GGTAACGGAAACGTTGCC ((.((((....)))).)) | -50.5 | 53.8
GAGTCAGGAAACTGACTC (((((((....))))))) | -37 | 62.6
GATCTCCCGGGAGATC ((((((....)))))) | -52.9 | 58.3
GCGAACGAAAGTTTCCGC ((((((....)))..))) | -21.1 | 36.2
GTGCAGGGAAACTTGCGC (.(((.(....).))).) | -31.2 | 42
GCTTGGCGAAAGCACAGC (((..((....))..))) | -18.2 | 42.2
GAAGAGGGAAACTTCTTC (((((.(....).))))) | -30.1 | 41
GTGCATCCGAAAGGACAC (((..(((....)))))) | -11.7 | 38.2
GGGTCTGGAAACGGATCC ((.((.(....).)).)) | -33 | 41.8
CGTCACGGAAACGTTACG (((.(((....))).))) | -31.2 | 45.3
GTGAGCCGAAAGGCACAC (((.(((....))).))) | -28.9 | 59.8
GCGGGGCGAAAGCCAAGC ((..(((....)))..)) | -27.7 | 65
GCGGGCCCGAAAGGGCGC (((..(((....)))))) | -8.34 | 58
GATCCACGGTTGGATC ((((((....)))))) | -37.7 | 48.9
GATCCTTTCGAGGATC ((((((....)))))) | -38.7 | 53.8
GAGCATGGAAACACGCTC ((((.((....)).)))) | -35.6 | 44
GTAGCTCGAAAGAGATAC (((.(((....))).))) | -43.5 | 54.9
CGAACGGAAACGTGTCG ((((((....))).))) | -23.1 | 38.5
GCGATGGGAAACCATTGC ((.((((....)))).)) | -49.3 | 52.5
